How the values were obtained:
[1] = tested on: MT4; experiment: Cytotoxicity against human MT4 cells assessed as viable cells after 6 days by XTT assay; format: functional; conditions: MT4, 144 h
Method in brief: (§1)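 Cells seeded at 2 × 10⁴ cells/well in 96-well plates; test substances added next day in duplicate. CC50 is the concentration giving 50% viability relative to untreated control cells. Positive control included.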

[2] = Cytotoxicity against human HuH7 cells assessed as viable cells after 6 days by XTT assay; format: functional; conditions: Huh-7, 144 h; method in brief: as §1
[3] = Half life of the compound in phosphate buffer at pH 5.4 in presence of cysteine; format: ADME; conditions: phosphate buffer with cysteine
[4] = Half life of the compound in aqueous HCl; format: physicochemical
Method in brief: (§2)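 Compound dissolved in 2 M HCl at room temperature; reaction followed spectrophotometrically at 318 nm and by LC-HRESIMS. First-order rate constant k (min⁻¹) and t1/2 (min) derived from the decay.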

[5] = Chemical reactivity of the compound in aqueous HCl assessed as reaction rate; format: physicochemical; conditions: buffer; method in brief: as §2
[6] = Drug level in phosphate buffer treated with (3S,7R)-Illudin M at pH 5.4 in presence of cysteine; format: physicochemical
Method in brief: (§3)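 Compound was incubated with L-cysteine in 50 mM buffer at pH 5.4 at room temperature. The reaction was followed for 3 h by UV absorbance at 318 nm and by LC-HRESIMS (C18, 10−90% aqueous MeCN gradient). Reaction half-life was taken from the time course.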

[7] = Drug level in phosphate buffer treated with (3S,7S)-Illudin M at pH 5.4 in presence of cysteine; format: physicochemical; method in brief: as §3

| SMILES | CC50 [1] [nM] | CC50 [2] [nM] | half-life [4] [min] | K [5] [×10⁻³ /min] | other results |
| --- | --- | --- | --- | --- | --- |
| COc1nc(N)nc2c1ncn2[C@@H]1O[C@H](COP(=O)(N[C@H](C)C(=O)OCC(C)(C)C)Oc2ccc3ccccc3c2)[C@@H](O)[C@@]1(C)O (stereo partly drawn) | 3000 | 3000 | – | – | – |
| CC1=C2C(=CC(C)(C)[C@@H]2O)C(=O)[C@@](C)(O)C12CC2 | 14 | 380 | 38 | 12 | half-life [3]: 5.6 min |
| CC1=C2C(=C[C@@](C)(CO)[C@@H]2O)C(=O)[C@@](C)(O)C12CC2 | 23 | 98 | – | – | – |
| Cc1c(O)c2c(c(C)c1CCO)[C@H](O)C(C)(C)[C@H]2SC[C@H](N)C(=O)O | – | – | – | – | Drug metabolism [6]: metabolite_detected |
| CC1=CC2=C[C@@](C)(CO)C[C@@H]2[C@@](C)(O)C12CC2 | > 400000 | > 400000 | – | – | – |
| CC1=C2C(=CC(C)(C)[C@H]2O)C(=O)[C@@](C)(O)C12CC2 | 120 | 1300 | 170 | 4.1 | half-life [3]: 27 min |
| Cc1c(O)c2c(c(C)c1CCO)[C@H](O)C(C)(C)[C@@H]2SC[C@H](N)C(=O)O | – | – | – | – | Drug metabolism [6]: metabolite_detected |
| Cc1c(O)c2c(c(C)c1CCO)[C@@H](O)C(C)(C)[C@H]2SC[C@H](N)C(=O)O | – | – | – | – | Drug metabolism [7]: metabolite_detected |
| CC1(C)C=C2C=C(CO)C3(CC3)[C@](C)(O)[C@H]2C1 | 110000 | 240000 | – | – | – |
| CC1=C2C(=CC(C)(C)[C@@H]2O)C(=O)[C@](C)(O)C12CC2 [ILLUDIN M] | – | – | 147 | 4.7 | – |

From ChEMBL document CHEMBL3739411, “Cytotoxic Illudane Sesquiterpenes from the Fungus Granulobasidium vellereum (Ellis and Cragin) Jülich” (J Nat Prod, 2015)
